The values below come from publication PMC2947312 (Neuron, 2010).

For experiment [1], the system named is Aβ42, Aβ40 and Aβtotal produced by SH-SY5Y-APP cells. Put plainly: SH-SY5Y-APP cell-based Aβ assay. On the set-up: species or system human. The gist of the method: (§1)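 Stable lines: CHO-APPswe is CHO transfected with human APP695 carrying the Swedish double mutation (670/671 K/M to N/L). SH-SY5Y-APP is human neuroblastoma SH-SY5Y transfected with wild-type human APP751. Secreted Aβ40, Aβ42 and Aβtotal were measured in conditioned medium by mAb-specific sandwich ELISAs. Cytotoxicity was checked by Alamar Blue at the same compound concentrations, up to a maximum of 30 μM.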

The test system of experiment [2] is Aβ42, Aβ40 and Aβtotal produced by CHO-APPswe cells. Put plainly: CHO-APPswe cell-based Aβ assay. Also on record: species or system Chinese hamster. The essentials: as §1
In experiment [3] the test system is Aβ peptide variants from CHO-APPswe cells. In words: SELDI-TOF MS of Aβ peptide variants in CHO-APPswe conditioned medium. Format: cell-based, Chinese hamster. Conditions: 1 μM. The gist of the method: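 CHO-APPswe cells were treated with vehicle, reference γ-secretase inhibitor (1 µM) or test compound (1 µM). Conditioned medium was immunoprecipitated with anti-Aβ17-24 mAb 4G8. Ciphergen chips were prepared from the medium and analysed by SELDI-TOF mass spectrometry to profile Aβ peptide variants.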

Experiment [4] concerns Aβ peptides secreted from Tg 2576 primary mixed brain cultures. Put plainly: Aβ peptides in Tg 2576 mixed brain cultures. Format: cell-based, mouse. Conditions: Tg 2576 MBCs. The gist of the method:
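Neuronal cultures came from E17 Tg 2576 embryo brains, grown 6 days, then treated 18 h in triplicate wells at 10 concentrations in 3-fold dilution steps. Vehicle (PEG-400:H2O 80:20 v/v) was the negative control and BMS-299897 the positive control. Aβ38 was read by Meso Scale assay; Aβ40, Aβ42 and Aβtotal by mAb sandwich ELISA. Variants were resolved by anti-Aβ immunoprecipitation, tris-glycine gel electrophoresis and immunoblotting.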

For experiment [5], the system named is γ-secretase-mediated ε-site processing of Notch (NΔE). Put plainly: NICD formation in HEK-APP-NΔE_7-4 cells. The format is cell-based, human. Conditions: NΔE Notch/APP co-transfected cell line; DAPT 1 μM. The essentials:
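HEK293 cells doubly transfected with APP and Notch NΔE were treated overnight with test compound, 1 μM DAPT, or 0.2% v/v DMSO vehicle. Conditioned medium was collected, cell lysates were prepared, and anti-NICD immunoblots were run with GAPDH as a control. NICD was quantified by laser scanning densitometry against a half-volume vehicle sample.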

For experiment [6], the system named is γ-secretase (AICD, Aβ42 and Aβ40 formation from APP-CTFs). Put plainly: Cell-free assay of AICD and Aβ formation, CHO-APPswe membranes. Format: biochemical, Chinese hamster. Conditions: DAPT 1 μM, Compound 3 over a broad range of concentrations. The gist of the method:
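CHO-APPswe membrane preparations were incubated cell-free with vehicle (0.2% DMSO), 1 μM DAPT, or a range of test compound concentrations. AICD (ε-site) and Aβ42/Aβ40 (γ-site) formation were measured in parallel from the same preparations, semi-quantitatively. Data are mean ± SEM, n ≥ 3.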

As to `C[C@H](c1ccc(F)cc1CCCC(=O)O)N(c1cc(F)ccc1F)S(=O)(=O)c1ccc(Cl)cc1` [BMS-299897], the “effect on Aβ42, Aβ40 and Aβtotal peptide levels” value was “equivalently inhibited Aβ42, Aβ40 and Aβtotal peptide production” in experiment [1]; “equivalently inhibited Aβ42, Aβ40 and Aβtotal peptide production” in experiment [2]. Moreover, the “effect on Aβ peptide variants (SELDI-TOF MS)” value in experiment [3] was “reduced the levels of all Aβ peptide variants to baseline levels”. In addition, the “effect on Aβ42, Aβ40, Aβ38 and Aβtotal (Meso Scale ELISAs)” value in experiment [4] (18 h) was “dose-dependent decrease in Aβ42, Aβ40, Aβ38 and Aβtotal levels”. The “effect on Aβ peptide variants (IP/immunoblot)” value in experiment [4] (BMS-299897 1 μM) was “reduced the levels of all Aβ variants (Aβ37, Aβ38, Aβ40 and Aβ42) to undetectable levels”.
For `C[C@H](NC(=O)Cc1cc(F)cc(F)c1)C(=O)N[C@H](C(=O)OC(C)(C)C)c1ccccc1` [DAPT, N-[N-(3,5-difluorophenacetyl)-L-alanyl]-S-phenylglycine t-butyl ester], in experiment [5], the “effect on NICD formation” value is “prevented NICD production entirely”. In addition, the “effect on AICD formation” value in experiment [6] is listed as “totally inhibited”.
